From PubChem BioAssay
Only a selection was taken, and hits are over-represented in it overall.
E coli WT inh – growth inhibitors of wild type E. coli, primary screen, strain BW25113 wild type, absorbance readout; hit rate 0.05% among 20,000; E. coli BW25113 growth inhibition, OD600; inhibition, % at 10 µM; in the data active means inhibition above about 40%;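 further: bacteria exposed to compound for 20 hours at 37 °C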
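System: bacterial strain in a whole-cell growth screen; medium: LB broth with 50 µg/mL kanamycin; detection: absorbance at 615 nm; schedule: 20 h exposure, 37 °C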
An asterisk follows results filed as active.

SMILES	E coli WT inh
COc1ccc(S(=O)(=O)N(CC(=O)NC2CC2)c2ccc(C)cc2)cc1OC	1
CCN1CCN(c2cc3c(cc2F)c(=O)c(C(=O)O)cn3C2CC2)CC1	72*
CC1=C(C)C(=O)NC(Nc2nc(C)c3cc(C)cc(C)c3n2)N1 (centres undefined)	10
CCN(CC)S(=O)(=O)c1ccc(NC(=O)C(OC)c2ccccc2)cc1 (centres undefined)	-12
CCOC(=O)N1CCC(N2CC34C=CC(O3)C(C(=O)O)C4C2=O)CC1 (centres undefined)	1
CCOCCc1nnc(NC(=O)COC)s1	-21
CC(C)(C)OC(=O)N1CCN(c2ccc(NC(=O)c3cc4ccccc4oc3=O)cc2)CC1	-2
Cc1cn([C@H]2C=C[C@@H](CO)O2)c(=O)[nH]c1=O	2
O=S(=O)(NCCSc1ccccc1)c1cccs1	4
CCOc1cc(C(=O)NCCOC)ccc1OC	-14
CCn1cc(C(=O)O)c(=O)c2cnc(N3CCNCC3)nc21	45*
Cc1cc(/C=C(/C#N)c2cccc(F)c2)c(C)n1-c1cccnc1	-14
Cc1oc2cc3c(C(=O)OCCN(C)C)c(C)oc3cc2c1C(=O)OCCN(C)C	6
COc1ccccc1S(=O)(=O)n1cc(Cc2ccccc2)c(N)n1	-8
CC(CN1CCOCC1)(NS(=O)(=O)c1ccccc1)c1ccccc1 (centres undefined)	7
CN(c1ccc(C(=O)O)cc1)S(=O)(=O)c1ccc(Cl)cc1	-18
Cc1ccc(S(=O)(=O)NCC(=O)OCN2C(=O)c3ccccc3C2=O)cc1	5
CS(=O)(=O)N1CCCC(C(=O)NCc2ccccc2Cl)C1 (centres undefined)	5
COc1ccc(OC)c(S(=O)(=O)N2CCC(C(=O)N3CCc4ccccc4C3)CC2)c1	-23
CCn1cc(C(=O)O)c(=O)c2cc(F)c(N3CCNCC3)nc21	75*
C1CNCCNCCNCCN1	0
COc1ccccc1-c1cn(S(=O)(=O)c2ccc(C)cc2)nc1N	7
CCOC(=O)N1CCN(C(=O)Cc2ccc(C)cc2)CC1	-18
CCOC(=O)N1CCN(C(=O)C(NS(=O)(=O)c2cccc3nsnc23)c2ccccc2)CC1 (centres undefined)	16
CC(C)CNC(=O)C1C2C=CC(C2)C1C(=O)O (centres undefined)	6
SMILES	E coli WT inh
CCOC(=O)/C(C(N)=NCCO)=C(/O)c1ccccc1	-18
O=C1OCCC1Sc1ncnc2sccc12 (centres undefined)	-5
Cc1c(O)c(CN2CCCC(C)C2)cc2c3c(c(=O)oc12)CCC3 (centres undefined)	5
CCn1cc(C(=O)O)c(=O)c2cc(F)c(N3CCN(C(=O)Nc4ccccc4)CC3)cc21	63*
Cc1cc(C)n2nc[n+](C)c2n1	3
c1cncc(-c2nc3c4ccccc4nc(N4CCC(N5CCCCC5)CC4)n3n2)c1	-4
COC(=O)c1ccccc1NC(=O)c1cc(-c2ccc(OC)c(OC)c2)on1	5
CC1CCCCN1C(=O)Cn1cc(C(=O)c2ccco2)c2ccccc21 (centres undefined)	-1
O=C(O)c1ccccc1S	-5
Cn1c(=O)n(CC(=O)OCc2ccccc2)c(=O)c2c1nc1n2CCCN1C1CCCCC1	-3
CN(C)CCCNC(=O)CC(c1ccccc1)c1ccccc1O (centres undefined)	-16
CC1(C)NC(=O)N(CNc2cc(Cl)ccc2Cl)C1=O	4
COc1cc(-c2ccc(NC(=O)CN3CCCCC3)c(OC)c2)ccc1NC(=O)CN1CCCCC1	-15
CCn1cc(C(=O)NCc2ccco2)c(=O)c2cc(F)c(N3CCN(C(=O)c4ccco4)CC3)cc21	10
O=C(c1ccco1)N1CCN(c2ccc(Cl)c(Cl)c2)CC1	-20
Cc1ccc(OC(=O)NC2CCS(=O)(=O)C2)cc1C (centres undefined)	5
O=C(NC1CCCCC1)n1c(=O)oc2ccc(Cl)cc21	-7
Cc1ccc(S(=O)(=O)NC(C)(C)CSc2nnc(N)s2)cc1	-19
N#C/C(C(=O)N1CCOCC1)=C1/SC=C(c2ccccc2)N1c1ccccc1	-1
O=C(Nc1ccc(N2CCOCC2)c(F)c1)c1ccncc1	10
CC(=O)c1cc(F)c(N2CCN(C(=O)Cc3ccccc3)CC2)cc1C	0
COc1ccc(C2C3=C(CCCC3=O)Nc3nc4ccccc4n32)cc1OC (centres undefined)	-14
Cc1cccc(Cn2c(SCC(=O)Nc3ccccc3)nc3c2c(=O)[nH]c(=O)n3C)c1	-1
O=C(O)CCc1cc(I)c(Oc2ccc(O)c(I)c2)c(I)c1	-3
CCOC(=O)c1ccccc1NC(=O)CSc1nnc(COc2ccccc2C)n1C	6
SMILES	E coli WT inh
O=C(NC1=NC2CCCCC2N1)c1ccccc1 (centres undefined)	-19
CCOC(=O)C1CCN(C(=O)C2CCN(S(=O)(=O)c3cc(Cl)ccc3Cl)CC2)CC1	-3
CN(C)CCCN1C(=O)C(=O)/C(=C(/O)c2ccc3c(c2)OCO3)C1c1cccnc1 (centres undefined)	-17
Cc1ccc(NC(=O)CS(=O)CC(=O)NCC2CCCO2)cc1 (centres undefined)	8
Cc1ccc(C(CC(=O)N2CCOCC2)c2ccco2)cc1 (centres undefined)	-16
Cn1c(=O)c2c(nc(SCC(=O)Nc3ccc(N4CCOCC4)c(Cl)c3)n2C)n(C)c1=O	-9
COCCN(CC(=O)NCc1ccccc1)C(=O)CCC(=O)Nc1ccccn1	7
COc1ccccc1NC(=O)C1=C(C)Nc2nc(CCCO)nn2C1c1ccc2c(c1)OCO2 (centres undefined)	-14
O=C(NCC1CCCO1)C1CCN(S(=O)(=O)c2cccc3cccnc23)CC1 (centres undefined)	14
O=C(Cc1ccccc1)Nc1cccc(N2CCCC2)c1	0
CCNc1ccc2c(Cl)cc(=O)oc2c1	8
c1cnc(N2CC[N+]3(CCCC3)CC2)nc1	-18
CC(=O)NCCCc1c[nH]c2ccc(Cl)cc12	-17
C=CCn1c(SCC2=C(C(=O)OCC)C(C)NC(=O)N2)nnc1C1CCCCC1 (centres undefined)	6
c1ccc2c(c1)nc(-c1ccncc1)n1nnnc21	-2
CCOc1ccc2nc(Nc3nc4c(c(=O)[nH]3)CCC4)nc(C)c2c1	-3
Cc1c(C(=O)O)sc2ncn(C)c(=O)c12	5
c1ccc(-c2noc(C34CC5CC(CC(C5)C3)C4)n2)nc1	-1
Cc1ccc(-n2nnnc2SCC(=O)Nc2ccc3c(c2)COC3=O)cc1C	-7
Cc1ccc(NC(=O)CSc2nnc(CCCCCNC(=O)OC(C)(C)C)o2)c(C)c1	3
